Assay [1] concerns the target T1, Toll-like receptor 9 (Mus musculus) (UniProt Q9EQU3).
T1 sequence (whole entry): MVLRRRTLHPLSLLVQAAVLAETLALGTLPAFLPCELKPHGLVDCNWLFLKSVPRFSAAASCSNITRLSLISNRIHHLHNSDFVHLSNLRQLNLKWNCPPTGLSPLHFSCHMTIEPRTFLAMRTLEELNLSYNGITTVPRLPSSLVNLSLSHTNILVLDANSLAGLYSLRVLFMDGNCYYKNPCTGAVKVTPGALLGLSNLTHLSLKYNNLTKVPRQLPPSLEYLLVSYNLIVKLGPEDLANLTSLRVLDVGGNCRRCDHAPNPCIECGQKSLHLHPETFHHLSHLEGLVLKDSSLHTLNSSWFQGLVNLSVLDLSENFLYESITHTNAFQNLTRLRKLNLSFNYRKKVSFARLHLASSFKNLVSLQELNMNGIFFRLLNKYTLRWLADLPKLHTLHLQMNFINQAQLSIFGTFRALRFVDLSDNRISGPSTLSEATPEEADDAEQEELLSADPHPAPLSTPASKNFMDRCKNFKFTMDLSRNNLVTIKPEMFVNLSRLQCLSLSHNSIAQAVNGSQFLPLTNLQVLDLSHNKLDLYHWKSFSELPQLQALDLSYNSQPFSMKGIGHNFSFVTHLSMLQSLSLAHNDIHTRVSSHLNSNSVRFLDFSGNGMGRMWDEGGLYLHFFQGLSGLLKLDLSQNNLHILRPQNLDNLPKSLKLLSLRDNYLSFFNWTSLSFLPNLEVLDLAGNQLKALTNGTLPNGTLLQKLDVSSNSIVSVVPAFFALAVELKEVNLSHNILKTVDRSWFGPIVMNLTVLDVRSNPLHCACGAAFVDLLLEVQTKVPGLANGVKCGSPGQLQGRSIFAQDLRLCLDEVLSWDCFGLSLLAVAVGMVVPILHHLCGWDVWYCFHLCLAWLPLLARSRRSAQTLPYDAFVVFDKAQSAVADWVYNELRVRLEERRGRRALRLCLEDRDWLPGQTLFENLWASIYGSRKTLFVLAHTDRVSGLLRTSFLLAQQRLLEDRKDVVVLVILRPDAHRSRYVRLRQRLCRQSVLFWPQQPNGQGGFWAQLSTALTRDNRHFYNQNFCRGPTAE
Nature of the assay: Activation of mouse TLR9 expressed in HEK293 assessed as induction of NF-kappaB activity reporter gene assay. The format is cell-based. Background: In a reporter assay the amount or activity of a reporter protein is the signal.

In assay [2] the test system is PBMC. Nature of the assay: Immunomodulatory activity in human PBMC assessed as induction of IL12 at 100 ug/ml after 24 hrs. It counts as functional, cell-based. The gist of the method:
(§1)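 Human PBMCs plated at 5 × 10^6 cells/mL; compounds dissolved in PBS added at various concentrations, 37 °C for 24 h. Supernatant cytokines/chemokines quantified with human Luminex multiplex kit.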

Assay [3] relates to Splenocyte. Nature of the assay: Immunomodulatory activity in C57BL/6 mouse splenocytes bearing TLR7 receptor assessed as IL12 release at 100 ug/ml after 24 hrs by ELISA. It counts as functional, cell-based. The gist of the method: (§2)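 C57BL/6 splenocytes in RPMI 1640 with 10% FBS, penicillin/streptomycin, 2 mM L-glutamine, plated at 5 × 10^6 cells/mL; compounds in PBS added, 37 °C for 24 h. Supernatant IL-12 and IL-6 by ELISA; representative of three independent experiments.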

The subject of assay [4] is Splenocyte. Nature of the assay: Immunomodulatory activity in C57BL/6 mouse splenocytes bearing TLR7 receptor assessed as IL6 release at 100 ug/ml after 24 hrs by ELISA. The format is functional, cell-based. The gist of the method:
as §2
In general terms: In an ELISA, binding on a coated surface is turned into a signal by an enzyme label.

Assay [5] concerns the target T2, Toll-like receptor 7 (Homo sapiens) (UniProt Q9NYK1).
T2 sequence (whole entry): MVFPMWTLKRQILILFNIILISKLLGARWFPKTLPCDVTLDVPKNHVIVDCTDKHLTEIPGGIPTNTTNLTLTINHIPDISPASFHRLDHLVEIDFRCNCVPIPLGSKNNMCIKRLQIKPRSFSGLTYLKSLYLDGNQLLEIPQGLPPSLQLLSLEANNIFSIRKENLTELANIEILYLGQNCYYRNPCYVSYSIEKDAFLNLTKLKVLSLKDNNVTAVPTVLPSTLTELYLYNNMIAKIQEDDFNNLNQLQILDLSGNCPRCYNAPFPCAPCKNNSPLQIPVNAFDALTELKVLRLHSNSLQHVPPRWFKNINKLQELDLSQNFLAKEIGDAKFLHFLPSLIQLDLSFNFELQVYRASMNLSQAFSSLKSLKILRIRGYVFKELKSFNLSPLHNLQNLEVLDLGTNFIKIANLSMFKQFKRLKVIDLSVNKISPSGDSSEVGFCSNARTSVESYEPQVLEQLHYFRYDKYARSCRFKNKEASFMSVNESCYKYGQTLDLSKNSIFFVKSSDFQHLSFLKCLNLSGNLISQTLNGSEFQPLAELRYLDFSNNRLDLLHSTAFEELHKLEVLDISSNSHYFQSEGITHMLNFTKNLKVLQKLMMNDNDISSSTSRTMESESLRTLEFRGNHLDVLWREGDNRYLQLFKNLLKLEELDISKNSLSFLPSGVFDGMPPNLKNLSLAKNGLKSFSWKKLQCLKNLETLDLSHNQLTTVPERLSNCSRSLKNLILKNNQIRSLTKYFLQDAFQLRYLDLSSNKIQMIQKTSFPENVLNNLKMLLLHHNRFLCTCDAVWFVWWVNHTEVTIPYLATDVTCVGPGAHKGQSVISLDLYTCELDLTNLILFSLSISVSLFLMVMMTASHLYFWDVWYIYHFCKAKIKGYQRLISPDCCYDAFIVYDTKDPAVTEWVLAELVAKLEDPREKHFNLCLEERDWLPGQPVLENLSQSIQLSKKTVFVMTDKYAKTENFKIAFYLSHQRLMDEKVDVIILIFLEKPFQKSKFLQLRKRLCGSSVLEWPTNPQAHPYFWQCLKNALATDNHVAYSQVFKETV
Nature of the assay: Activation of human TLR7 expressed in HEK293XL assessed as fold induction of NF-kappaB activity at 50 ug/ml after 18 hrs by reporter gene assay relative to control. A digest of the protocol:
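HEK293 cells stably expressing human TLR7 or TLR8, transiently transfected with SEAP reporter plasmid; medium replaced, SIMRA compounds added, 18 h incubation. Supernatant SEAP measured by QuantiBlue; expressed as fold increase in NF-κB activity over PBS control. Tabulated data at 50 μg/mL, representative of three independent experiments.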

For assay [6], the system named is PBMC. As to the kind of experiment: Immunomodulatory activity in human PBMC assessed as induction of TNFalpha at 100 ug/ml after 24 hrs. It counts as functional, cell-based. The gist of the method: as §1

SMILES strings stand for the structures. Activity calls are given as the source filed them. The rule behind the calls is not given here.

In the case of `Nc1ccn([C@@H]2O[C@H](CO)[C@@H](OP(=O)(S)OC[C@H]3O[C@@H](n4ccc(=O)[nH]c4=O)[C@H](O)[C@@H]3OP(=O)(S)OC[C@H]3O[C@@H](n4ccc5c(=O)[nH]c(N)nc54)[C@H](O)[C@@H]3OP(=O)(S)OC[C@H]3O[C@@H](n4cnc5c(N)ncnc54)[C@H](O)[C@@H]3OP(=O)(S)OC[C@H]3O[C@@H](n4ccc(N)nc4=O)[C@H](O)[C@@H]3OP(=O)(S)OC[C@H]3O[C@@H](n4ccc5c(=O)[nH]c(N)nc54)[C@H](O)[C@@H]3OP(=O)(S)OC[C@H]3O[C@@H](n4cnc5c(N)ncnc54)[C@H](O)[C@@H]3OP(=O)(S)OC[C@H]3O[C@@H](n4ccc5c(=O)[nH]c(N)nc54)[C@H](O)[C@@H]3OP(=O)(S)OC[C@H]3O[C@@H](n4ccc(N)nc4=O)[C@H](O)[C@@H]3OP(=O)(S)OC[C@H]3O[C@@H](n4ccc(=O)[nH]c4=O)[C@H](O)[C@@H]3OP(=O)(S)OC[C@H]3O[C@@H](n4ccc(=O)[nH]c4=O)[C@H](O)[C@@H]3OP(=O)(S)OCC(O)COP(=O)(S)O[C@H]3[C@@H](O)[C@H](n4ccc(=O)[nH]c4=O)O[C@@H]3COP(=O)(S)O[C@H]3[C@@H](O)[C@H](n4ccc(=O)[nH]c4=O)O[C@@H]3COP(=O)(S)O[C@H]3[C@@H](O)[C@H](n4ccc(N)nc4=O)O[C@@H]3COP(=O)(S)O[C@H]3[C@@H](O)[C@H](n4ccc5c(=O)[nH]c(N)nc54)O[C@@H]3COP(=O)(S)O[C@H]3[C@@H](O)[C@H](n4cnc5c(N)ncnc54)O[C@@H]3COP(=O)(S)O[C@H]3[C@@H](O)[C@H](n4ccc5c(=O)[nH]c(N)nc54)O[C@@H]3COP(=O)(S)O[C@H]3[C@@H](O)[C@H](n4ccc(N)nc4=O)O[C@@H]3COP(=O)(S)O[C@H]3[C@@H](O)[C@H](n4cnc5c(N)ncnc54)O[C@@H]3COP(=O)(S)O[C@H]3[C@@H](O)[C@H](n4ccc5c(=O)[nH]c(N)nc54)O[C@@H]3COP(=O)(S)O[C@H]3[C@@H](O)[C@H](n4ccc(=O)[nH]c4=O)O[C@@H]3COP(=O)(S)O[C@H]3[C@@H](O)[C@H](n4ccc(N)nc4=O)O[C@@H]3CO)[C@H]2O)c(=O)n1` (stereo partly specified), in assay [1], the result was inactive. The figures for the Activity with PBMC [2] and with PBMC [6] were 519 pg/mL and 33.4 pg/mL, respectively. Also, the result in the assay on Splenocyte [3] and with Splenocyte [4] was Active. For the same compound, in assay [5], the fold change (FC) is 30.

The values above are taken from ChEMBL document CHEMBL1154352, “Toll-like receptor 7 selective synthetic oligoribonucleotide agonists: synthesis and structure-activity relationship studies” (J Med Chem, 2009).
